Assay results as given in paper PMC9975633 (Chinese Herbal Medicines, 2022).

Key:
[1] = tested on: rat different intestinal segments; assay: In situ single-pass intestinal perfusion in rats; assay type: in vivo, Sprague-Dawley rats; details: same tested intestinal segment
Method in brief: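 Male Sprague-Dawley rats (250 ± 50 g) were fasted overnight, anesthetized, and ~10 cm duodenum, jejunum or colon segments were cannulated and flushed with 37 °C saline. Krebs-Ringer perfusate held 22.50 mg/mL extract or matched pure anthraquinones (DMSO <1.0%). Flow was 1 mL/min for 5 min, then 0.2 mL/min for 30 min equilibration. Outflow was collected every 15 min to 120 min and analysed by HPLC. Peff was calculated from gravimetrically corrected volumes and segment length/radius.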

[2] = ref Wang, Yang, & Song, 2001; cited from earlier work
Caco-2 cell monolayer = assay: Bidirectional transport of SKE and RAI in Caco-2 cell monolayer model; assay type: in vitro ADME, human; details: Caco-2; for Cumulative transport mass (AP-BL): in SKE 0.025, 0.05, 0.1 mg/mL over time, Fig. 3
[3] = as above; assay type: in vitro ADME, human; details: human; for efflux ratio at 0.05 mg/mL / efflux ratio at 0.1 mg/mL / efflux ratio at 0.025 mg/mL: Caco-2, ER, ER=Papp(B-A)/Papp(A-B); for Papp A→B at 0.05 mg/mL / Papp A→B at 0.1 mg/mL / Papp A→B at 0.025 mg/mL: Caco-2, Papp(A-B), Caco-2, AP-BL; for Papp A→B at 0.05 mg/mL / Papp A→B at 0.1 mg/mL / Papp A→B at 0.025 mg/mL / Papp B→A at 0.05 mg/mL / Papp B→A at 0.1 mg/mL / Papp B→A at 0.025 mg/mL: mean ± SD, n = 3; for Papp B→A at 0.05 mg/mL / Papp B→A at 0.1 mg/mL / Papp B→A at 0.025 mg/mL: Caco-2, Papp(B-A), Caco-2, BL-AP
MRP = assay: Effect of MK-571; assay type: in vitro ADME, human; details: 0.1 mg/mL SKE + 100 μmol/L MK-571; Caco-2; Fig. 4
Method in brief: (§1)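 Caco-2 cells were seeded at 1×10^5/cm² on 0.4 µm inserts and grown about 20 d in DMEM with 10% FBS, then used once TEER exceeded 500 Ω·cm². After a 15 min HBSS equilibration, 0.1 mg/mL extract plus 100 µmol/L inhibitor was dosed AP or BL at 37 °C with 50 r/min shaking. Receiver was sampled with replacement and four anthraquinones were quantified by HPLC. Papp came from the slope, ER = Papp(B-A)/Papp(A-B), n=3.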

P-gp = P-gp (Homo sapiens, UniProt P08183); assay: Effect of verapamil; assay type: in vitro ADME; details: 0.1 mg/mL SKE + 100 μmol/L verapamil; Caco-2; Fig. 4
P-gp, sequence (P08183 whole entry): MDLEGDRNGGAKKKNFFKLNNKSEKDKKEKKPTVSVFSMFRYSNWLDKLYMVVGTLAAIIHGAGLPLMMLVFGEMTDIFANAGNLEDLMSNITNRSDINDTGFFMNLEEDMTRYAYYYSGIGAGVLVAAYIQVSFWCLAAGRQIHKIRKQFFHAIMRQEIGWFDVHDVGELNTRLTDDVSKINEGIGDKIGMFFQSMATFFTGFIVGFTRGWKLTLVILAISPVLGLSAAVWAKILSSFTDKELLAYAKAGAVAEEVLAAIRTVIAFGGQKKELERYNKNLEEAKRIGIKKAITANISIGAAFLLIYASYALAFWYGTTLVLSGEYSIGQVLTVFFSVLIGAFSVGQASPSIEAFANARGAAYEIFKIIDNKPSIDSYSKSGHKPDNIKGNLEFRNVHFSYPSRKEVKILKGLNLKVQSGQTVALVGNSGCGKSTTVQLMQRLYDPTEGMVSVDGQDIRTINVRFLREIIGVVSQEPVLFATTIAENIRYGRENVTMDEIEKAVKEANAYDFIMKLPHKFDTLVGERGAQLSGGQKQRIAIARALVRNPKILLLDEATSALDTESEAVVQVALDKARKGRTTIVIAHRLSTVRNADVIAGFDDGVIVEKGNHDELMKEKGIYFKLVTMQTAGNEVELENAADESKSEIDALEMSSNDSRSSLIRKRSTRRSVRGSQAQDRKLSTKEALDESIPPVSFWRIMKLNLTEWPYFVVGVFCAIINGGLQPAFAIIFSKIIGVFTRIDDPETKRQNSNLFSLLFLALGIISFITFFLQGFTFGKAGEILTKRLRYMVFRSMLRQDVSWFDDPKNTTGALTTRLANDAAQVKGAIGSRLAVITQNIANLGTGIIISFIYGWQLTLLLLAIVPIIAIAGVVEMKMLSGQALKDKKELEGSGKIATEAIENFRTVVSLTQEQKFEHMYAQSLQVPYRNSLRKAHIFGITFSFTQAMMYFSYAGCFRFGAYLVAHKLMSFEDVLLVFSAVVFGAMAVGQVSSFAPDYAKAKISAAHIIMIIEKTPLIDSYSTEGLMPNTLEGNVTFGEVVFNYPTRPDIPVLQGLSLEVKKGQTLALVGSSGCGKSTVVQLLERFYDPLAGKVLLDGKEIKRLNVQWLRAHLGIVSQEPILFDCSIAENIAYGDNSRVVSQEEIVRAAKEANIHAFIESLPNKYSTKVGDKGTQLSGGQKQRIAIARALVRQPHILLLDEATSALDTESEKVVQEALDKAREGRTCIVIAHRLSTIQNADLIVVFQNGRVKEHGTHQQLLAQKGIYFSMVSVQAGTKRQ
Method in brief: as §1

[4] = in RAI, contents as in 0.05 mg/mL SKE
[5] = in RAI, contents as in 0.1 mg/mL SKE

Peff in RAI compared with SKE [1]	Cumulative transport mass (AP-BL) (Caco-2 cell monolayer)	efflux ratio at 0.05 mg/mL [3, 4]	efflux ratio at 0.1 mg/mL [3, 5]	efflux ratio at 0.025 mg/mL ([3]; in SKE)	efflux ratio at 0.05 mg/mL ([3]; in SKE, 0.05 mg/mL)	efflux ratio at 0.1 mg/mL ([3]; in SKE, 0.1 mg/mL)	Papp A→B at 0.05 mg/mL [3, 4] [×10⁻⁶ cm/s]	Papp A→B at 0.1 mg/mL [3, 5] [×10⁻⁶ cm/s]	Papp A→B at 0.025 mg/mL ([3]; in SKE) [×10⁻⁶ cm/s]	Papp A→B at 0.05 mg/mL ([3]; in SKE, 0.05 mg/mL) [×10⁻⁶ cm/s]	Papp A→B at 0.1 mg/mL ([3]; in SKE, 0.1 mg/mL) [×10⁻⁶ cm/s]	Papp B→A at 0.05 mg/mL [3, 4] [×10⁻⁶ cm/s]	Papp B→A at 0.1 mg/mL [3, 5] [×10⁻⁶ cm/s]	Papp B→A at 0.025 mg/mL ([3]; in SKE) [×10⁻⁶ cm/s]	Papp B→A at 0.05 mg/mL ([3]; in SKE, 0.05 mg/mL) [×10⁻⁶ cm/s]	Papp B→A at 0.1 mg/mL ([3]; in SKE, 0.1 mg/mL) [×10⁻⁶ cm/s]	ER after addition of MK571, compared with SKE group (MRP)	ER after addition of verapamil, compared with SKE group (P-gp)	Compound	pKa [2]	other results
lower than that in SKE	time- and concentration-dependent	0.76	0.88	0.96	0.73	0.64	35 ± 1.72	34.2 ± 1.13	27.4 ± 1.47	28.02 ± 0.14	31 ± 2.31	26.6 ± 1.03	30.1 ± 1.37	21 ± 0.4	20.5 ± 0.46	19.8 ± 0.37	–	–	O=C(O)c1cc(O)c2c(c1)C(=O)c1cccc(O)c1C2=O [Rhein, rhein]	4.72	Papp(A-B) as fold of Papp(B-A) (Caco-2 cell monolayer; 0.025 mg/mL SKE): 1.4 fold; Papp(A-B) as fold of Papp(B-A) (Caco-2 cell monolayer; 0.05 mg/mL SKE): 1.6 fold; ER (over all concentrations) (Caco-2 cell monolayer; in RAI, contents as in 0.025-0.1 mg/mL SKE): lower than 1.0; ER (over all concentrations) (Caco-2 cell monolayer; in SKE, 0.025-0.1 mg/mL): lower than 1.0
higher than those in SKE	time- and concentration-dependent	1.48	1.62	1.6	1.59	1.46	7.74 ± 0.61	7.31 ± 0.97	7.4 ± 0.08	6.65 ± 0.16	6.24 ± 0.29	11.5 ± 0.27	11.8 ± 0.66	11.9 ± 1.11	10.6 ± 0.31	9.13 ± 0.42	decreased	reduced the most	Cc1cc(O)c2c(c1)C(=O)c1cc(O)cc(O)c1C2=O [Emodin, emodin]	5.70	–
higher than those in SKE	time- and concentration-dependent	1.75	1.66	2.22	2.02	1.61	8.99 ± 0.44	7.97 ± 1.06	6.23 ± 0.86	6.87 ± 0.23	6.63 ± 0.48	15.7 ± 1.05	13.2 ± 0.67	13.8 ± 0.65	13.9 ± 0.86	10.7 ± 0.15	reduced the most	decreased	Cc1cc(O)c2c(c1)C(=O)c1cccc(O)c1C2=O [Chrysophanol, chrysophanol]	8.58	–
higher than those in SKE	time- and concentration-dependent	–	–	–	–	–	15.1 ± 1.54	14.3 ± 1.06	19.6 ± 2.04	19.4 ± 1.47	17.6 ± 0.74	16.1 ± 1.83	17.3 ± 0.79	24 ± 0.59	23.4 ± 1.56	19.4 ± 1.65	decreased	reduced the most	O=C1c2cccc(O)c2C(=O)c2c(O)cc(CO)cc21 [Aloe-emodin, aloe-emodin]	8.64	–
